PfG6PD inh: PfG6PD (Plasmodium falciparum) enzyme inhibition. PfGluPho enzyme, NADPH resazurin-diaphorase fluorescence. inhibition, % at 20 µM. 350,000 tested, 0.78% active. AID 504690;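 active = inhibition reaching at least a set limit at 20 µM in the primary screen, cut at about 59% in these data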;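 note: 0% = DMSO wells with substrate and 100% = DMSO wells lacking glucose-6-phosphate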
Diaph inh CS: inhibits diaphorase or chemically oxidizes, flagging diaphorase assay artifacts; diaphorase resazurin-to-resorufin fluorescence, NADH, 16 min; bacterial (C. kluyveri) enzyme, not human; inhibition, % at 20 µM; 190,000 tested, 0.69% active; AID 1217;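 active = primary screen inhibition at 20 µM above a set limit, cut at about 50% in these data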;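 note: plate controls were DMSO with full reaction for no effect and wells lacking NADH for full effect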
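Assay system: diaphorase enzyme from Clostridium kluyveri; Input: enzyme working solution with 0.14 U/mL diaphorase; Timing: 16 min at room temperature; Technique: resorufin fluorescence, excitation 544 nm, emission 590 nm; Benchmarks: positive control minus NADH, DMSO neutral control.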
Redox H2O2 prof: compounds producing H2O2 with reducing agent – biochemical, NIH compound library profiling, artefact control for MLSCN library redox annotation, primary screen. AID 878. DTT-dependent redox cycling H2O2, phenol red/HRP absorbance; 100% = 100 µM peroxide control, 0% = buffer. activation, % at 10 µM. 200,000 tested, 0.03% active;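 active = activation of at least 50% relative to the plate's high and low controls in the primary single-dose screen; inactive = activation below 50%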;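 note: compound incubated with DTT at 0.8 mM final as the reducing agent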
Lmaj promast: inhibitors of Leishmania major promastigote growth. 200,000 tested, 9% active. AID 1063. Leishmania major promastigotes, resazurin fluorescence viability. inhibition, % at 10 µM;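 note: promastigotes grown with compound for 44 hours at 28 °C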
G6PDH counter: counter-screen for G6PDH assay hits: L. mesenteroides G6PDH inhibition; 200,000 tested, 0.12% active; AID 1020; inhibition, % at 5 µM; Purified L. mesenteroides G6PDH, diaphorase/resazurin coupled fluorescence, 45 min
Diaphorase act: diaphorase activation or chemical reduction counter-screen. Diaphorase/resazurin coupled assay, resorufin fluorescence, 16 min; active compounds read high; 1 = vehicle wells, 0 = NADH-free wells. activation factor at 20 µM. 190,000 tested, 0.005% active;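 active = diaphorase activity raised at least twofold by the compound at 20 µM; inactive = activation factor below 2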
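Material: purified diaphorase enzyme from Clostridium kluyveri / Medium: HEPES pH 7.4 buffer with MgCl2 and Tween 20 / Schedule: enzyme reaction of 16 min at room temperature / Measured by: resorufin fluorescence, excitation 544 nm, emission 590 nm / Evaluation: rise in resorufin formation, marking diaphorase activation or chemical reduction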
* = called active by the depositor. Only a selection was taken, and hits are over-represented in it overall. Cut-off read from the data, not from the text of the source, unless noted: active = inhibition above about 50%; inactive = the rest.

For Clc1ccc(-n2nnnc2-c2cnc3ccccc3c2-c2ccccc2)cc1 the results were PfG6PD inh 18.
`N/C(=N\OC(=O)CSc1ccccc1)c1ccc([N+](=O)[O-])cc1` gave PfG6PD inh 1, Diaph inh CS 20, Redox H2O2 prof 1, Lmaj promast 64*, G6PDH counter 2 and Diaphorase act 0.8.
For Clc1cc(Br)ccc1OCCn1ccnc1 the results were PfG6PD inh -7, Diaph inh CS -2, Redox H2O2 prof 2, Lmaj promast 28, G6PDH counter 8 and Diaphorase act 1.
For CCC(CC)C1C(C#N)=C(N)Oc2n[nH]c(-c3ccccc3)c21 (centres undefined) the results were PfG6PD inh 50, Diaph inh CS 13, Redox H2O2 prof 0, Lmaj promast 32, G6PDH counter 4 and Diaphorase act 0.9.
For CC(O)CNCCCCOc1ccc(OCc2ccccc2)cc1 (centres undefined) the results were PfG6PD inh -7, Diaph inh CS 0, Redox H2O2 prof 0, Lmaj promast 97*, G6PDH counter 1 and Diaphorase act 1.
For Fc1cccc(/C=N/Nc2ccc3ccccc3n2)c1 the results were PfG6PD inh 29, Diaph inh CS 6, Redox H2O2 prof -2, Lmaj promast 52*, G6PDH counter -2 and Diaphorase act 0.9.
For OCC1(Cc2ccccc2)CCN(Cc2cnn(-c3ccccc3F)c2)CC1 the results were PfG6PD inh 0, Diaph inh CS 11, Redox H2O2 prof 0, Lmaj promast 88*, G6PDH counter -1 and Diaphorase act 0.9.
Cc1cccc(-n2ccc(=O)c(C(=O)Nc3ccc(S(=O)(=O)N4CCOCC4)cc3)n2)c1 was read as PfG6PD inh -6.
Nc1ccccc1C(=O)N1CCCC1 was read as PfG6PD inh 6, Diaph inh CS 8, Redox H2O2 prof -1, Lmaj promast -6, G6PDH counter 12 and Diaphorase act 0.9.
`CC(CN1CCOCC1)OC(=O)C(C)(c1ccccc1)c1ccccc1` (centres undefined) gave PfG6PD inh -13, Diaph inh CS 3, Redox H2O2 prof 1, Lmaj promast 55*, G6PDH counter 7 and Diaphorase act 1.
For Cc1ccc(C(c2nnnn2CS(=O)(=O)c2ccc(C)cc2)N2CCN(c3ncccn3)CC2)cc1 (centres undefined) the results were PfG6PD inh 27, Diaph inh CS 11, Redox H2O2 prof 0, Lmaj promast 18, G6PDH counter -3 and Diaphorase act 0.9.
CC(=O)Nc1ccc2nc(NC(=O)c3ccc([N+](=O)[O-])o3)sc2c1 was read as PfG6PD inh -20.
For COCCn1c(SCC(=O)Nc2ccc(F)cc2)nc2c(c1=O)SCC2 the results were PfG6PD inh -14.
For Cc1cc(C(=O)COC(=O)c2ccccc2O)c(C)n1CC1CCCO1 (centres undefined) the results were PfG6PD inh 14.
`CCCCN(CC)CCNC(=S)Nc1ccc2nc(N3CCN(C)CC3)cc(C)c2c1` gave PfG6PD inh -2.
O=C(Nc1nnc(-c2ccncc2)o1)c1ccccc1 was read as PfG6PD inh 6, Diaph inh CS 6, Redox H2O2 prof -2, Lmaj promast 3, G6PDH counter 4 and Diaphorase act 0.9.
O=C1Nc2ccccc2/C1=C/C(=O)c1cccs1 was read as PfG6PD inh 1, Diaph inh CS 4, Redox H2O2 prof 0, Lmaj promast 100*, G6PDH counter 8 and Diaphorase act 1.
For Cc1ccc(NC(=O)C(Nc2ccccc2)c2ccccc2)cc1 (centres undefined) the results were PfG6PD inh -12, Diaph inh CS 17, Redox H2O2 prof 0, Lmaj promast 88*, G6PDH counter -10 and Diaphorase act 0.8.
`Cn1c(SCC(=O)NCC2CCCO2)nnc1-c1ccc(Cl)cc1` (centres undefined) gave PfG6PD inh -7.
CC(=O)NC(c1cccs1)c1cc([N+](=O)[O-])c2cccnc2c1O (centres undefined) was read as PfG6PD inh 22, Diaph inh CS 44, Redox H2O2 prof 1, Lmaj promast -3, G6PDH counter 61* and Diaphorase act 0.6.
For OCCN1CCN(CC/C=C2/c3ccccc3CSc3ccccc32)CC1 the results were PfG6PD inh -1.
For O=c1c(Cl)c(Cl)cnn1-c1ccccc1 the results were PfG6PD inh 3, Diaph inh CS 4, Redox H2O2 prof 1, Lmaj promast 90*, G6PDH counter 8 and Diaphorase act 1.
Screening CCOc1ccc2nc3sc(C(=O)N4CCOCC4)c(N)c3cc2c1 returned PfG6PD inh 46, Redox H2O2 prof 11, Lmaj promast 93* and G6PDH counter 8.
Screening Cc1cc(C)c2ccc(NN)nc2c1O returned PfG6PD inh 50, Diaph inh CS 17, Redox H2O2 prof 0, Lmaj promast 99*, G6PDH counter 10 and Diaphorase act 0.8.
For O=C(Nc1ccccc1N1CCOCC1)c1cccc(NS(=O)(=O)c2ccc(F)c(F)c2)c1 the results were PfG6PD inh -9, Diaph inh CS 29, Redox H2O2 prof 0, Lmaj promast 70*, G6PDH counter -1 and Diaphorase act 0.7.
Screening CCn1c2ccccc2c2cc(NC(=O)CSc3nccc(=O)[nH]3)ccc21 returned PfG6PD inh -8, Diaph inh CS 8, Redox H2O2 prof 0, Lmaj promast 90*, G6PDH counter 1 and Diaphorase act 0.9.
CCOc1ccc(N(CC(=O)NCC2CCCO2)S(=O)(=O)c2ccc(Cl)cc2)cc1 (centres undefined) was read as PfG6PD inh -8, Diaph inh CS 6, Redox H2O2 prof 0, Lmaj promast 70*, G6PDH counter -2 and Diaphorase act 0.9.
`Cc1cccc(CN2CCN(C(c3ccccc3)c3ccc(Cl)cc3)CC2)c1` (centres undefined) gave PfG6PD inh 1, Diaph inh CS 18, Redox H2O2 prof 4, Lmaj promast 63*, G6PDH counter 12 and Diaphorase act 0.8.

Screens from PubChem.
